ChEMBL document CHEMBL5058577, “EUbOPEN Chemogenomics Library 2 (Multiplex)” (2022)

Test system: Fibroblast
Assay: Multiplex assay against human fibroblast
Assay type: toxicity, cell-based
Method in brief: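 Compound was added to live cells that had been stained at seeding with Hoechst33342, BioTracker Green Microtubule Cytoskeleton Dye, MitoTracker Red and Annexin V Alexa Fluor 680, and imaging followed on a CQ1 microscope at 37°C and 5% CO2. CellPathfinder machine-learning gating divided cells into Hoechst high-intensity objects or normal cells, normal cells into healthy, pyknosed or fragmented nuclei, and pyknosed cells into mitotic or apoptotic. Tubulin, mitochondrial-mass and membrane-permeability phenotypes are per cents of healthy-nucleus cells.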

[1] = 12 h, 1 µM, compound concentration 1 uM, replicate 1
[2] = 12 h, 1 µM, compound concentration 1 uM, replicate 2
[3] = 12 h, 10 µM, compound concentration 10 uM, replicate 1
[4] = 12 h, 10 µM, compound concentration 10 uM, replicate 2
[5] = 24 h, 1 µM, compound concentration 1 uM, replicate 1
[6] = 24 h, 1 µM, compound concentration 1 uM, replicate 2
[7] = 24 h, 10 µM, compound concentration 10 uM, replicate 1
[8] = 24 h, 10 µM, compound concentration 10 uM, replicate 2
[9] = 48 h, 1 µM, compound concentration 1 uM, replicate 1
[10] = 48 h, 1 µM, compound concentration 1 uM, replicate 2
[11] = 48 h, 10 µM, compound concentration 10 uM, replicate 1
[12] = 48 h, 10 µM, compound concentration 10 uM, replicate 2

O=C(O)Cc1ccccc1Nc1c(Cl)cccc1Cl [DICLOFENAC]
Population Apoptotic (%) [1]: 43%
Population Fragmented Nuclei (%) [1]: 14%
Population Healthy Nuclei (%) [1]: 67%
Population Hoechst High Intensity Objects (%) [1]: 0%
Population Membrane Permeable-Phenotype (%) [1]: 1%
Population Mitochondria Different-Phenotype (%) [1]: 6%
Population Mitotic Cells (%) [1]: 56%
Population Normal (%) [1]: 99%
Population Pyknosed Nuclei (%) [1]: 17%
Population Tubulin-Different-Phenotype (%) [1]: 25%
Population Apoptotic (%) [2]: 33%
Population Fragmented Nuclei (%) [2]: 25%
Population Healthy Nuclei (%) [2]: 49%
Population Hoechst High Intensity Objects (%) [2]: 2%
Population Membrane Permeable-Phenotype (%) [2]: 7%
Population Mitotic Cells (%) [2]: 66%
Population Normal (%) [2]: 97%
Population Pyknosed Nuclei (%) [2]: 25%
Population Tubulin-Different-Phenotype (%) [2]: 49%
Population Apoptotic (%) [3]: 32%
Population Fragmented Nuclei (%) [3]: 14%
Population Healthy Nuclei (%) [3]: 68%
Population Hoechst High Intensity Objects (%) [3]: 0%
Population Membrane Permeable-Phenotype (%) [3]: 0%
Population Mitochondria Different-Phenotype (%) [3]: 5%
Population Mitotic Cells (%) [3]: 68%
Population Normal (%) [3]: 99%
Population Pyknosed Nuclei (%) [3]: 17%
Population Tubulin-Different-Phenotype (%) [3]: 24%
Population Apoptotic (%) [4]: 38%
Population Fragmented Nuclei (%) [4]: 36%
Population Healthy Nuclei (%) [4]: 46%
Population Hoechst High Intensity Objects (%) [4]: 6%
Population Membrane Permeable-Phenotype (%) [4]: 16%
Population Mitochondria Different-Phenotype (%) [4]: 8%
Population Mitotic Cells (%) [4]: 61%
Population Normal (%) [4]: 93%
Population Tubulin-Different-Phenotype (%) [4]: 54%
Population Apoptotic (%) [5]: 52%
Population Fragmented Nuclei (%) [5]: 15%
Population Healthy Nuclei (%) [5]: 66%
Population Hoechst High Intensity Objects (%) [5]: 2%
Population Membrane Permeable-Phenotype (%) [5]: 0%
Population Mitochondria Different-Phenotype (%) [5]: 4%
Population Mitotic Cells (%) [5]: 47%
Population Normal (%) [5]: 97%
Population Pyknosed Nuclei (%) [5]: 17%
Population Tubulin-Different-Phenotype (%) [5]: 29%
Population Apoptotic (%) [6]: 35%
Population Fragmented Nuclei (%) [6]: 28%
Population Healthy Nuclei (%) [6]: 49%
Population Hoechst High Intensity Objects (%) [6]: 3%
Population Membrane Permeable-Phenotype (%) [6]: 12%
Population Mitochondria Different-Phenotype (%) [6]: 6%
Population Mitotic Cells (%) [6]: 64%
Population Normal (%) [6]: 96%
Population Pyknosed Nuclei (%) [6]: 21%
Population Tubulin-Different-Phenotype (%) [6]: 50%
Population Apoptotic (%) [7]: 30%
Population Fragmented Nuclei (%) [7]: 16%
Population Healthy Nuclei (%) [7]: 68%
Population Hoechst High Intensity Objects (%) [7]: 5%
Population Membrane Permeable-Phenotype (%) [7]: 0%
Population Mitochondria Different-Phenotype (%) [7]: 5%
Population Mitotic Cells (%) [7]: 69%
Population Normal (%) [7]: 94%
Population Pyknosed Nuclei (%) [7]: 15%
Population Tubulin-Different-Phenotype (%) [7]: 19%
Population Apoptotic (%) [8]: 50%
Population Fragmented Nuclei (%) [8]: 31%
Population Healthy Nuclei (%) [8]: 50%
Population Hoechst High Intensity Objects (%) [8]: 2%
Population Membrane Permeable-Phenotype (%) [8]: 8%
Population Mitochondria Different-Phenotype (%) [8]: 10%
Population Mitotic Cells (%) [8]: 50%
Population Normal (%) [8]: 97%
Population Pyknosed Nuclei (%) [8]: 18%
Population Tubulin-Different-Phenotype (%) [8]: 55%
Population Apoptotic (%) [9]: 85%
Population Fragmented Nuclei (%) [9]: 21%
Population Healthy Nuclei (%) [9]: 61%
Population Hoechst High Intensity Objects (%) [9]: 3%
Population Membrane Permeable-Phenotype (%) [9]: 4%
Population Mitochondria Different-Phenotype (%) [9]: 4%
Population Mitotic Cells (%) [9]: 15%
Population Normal (%) [9]: 96%
Population Pyknosed Nuclei (%) [9]: 16%
Population Tubulin-Different-Phenotype (%) [9]: 24%
Population Apoptotic (%) [10]: 57%
Population Fragmented Nuclei (%) [10]: 36%
Population Healthy Nuclei (%) [10]: 53%
Population Hoechst High Intensity Objects (%) [10]: 5%
Population Mitotic Cells (%) [10]: 42%
Population Normal (%) [10]: 94%
Population Pyknosed Nuclei (%) [10]: 10%
Population Tubulin-Different-Phenotype (%) [10]: 44%
Population Apoptotic (%) [11]: 73%
Population Fragmented Nuclei (%) [11]: 22%
Population Healthy Nuclei (%) [11]: 65%
Population Hoechst High Intensity Objects (%) [11]: 3%
Population Membrane Permeable-Phenotype (%) [11]: 0%
Population Mitochondria Different-Phenotype (%) [11]: 3%
Population Mitotic Cells (%) [11]: 26%
Population Normal (%) [11]: 96%
Population Pyknosed Nuclei (%) [11]: 12%
Population Tubulin-Different-Phenotype (%) [11]: 28%
Population Apoptotic (%) [12]: 30%
Population Fragmented Nuclei (%) [12]: 35%
Population Healthy Nuclei (%) [12]: 50%
Population Membrane Permeable-Phenotype (%) [12]: 4%
Population Mitochondria Different-Phenotype (%) [12]: 6%
Population Mitotic Cells (%) [12]: 69%
Population Pyknosed Nuclei (%) [12]: 14%
Population Tubulin-Different-Phenotype (%) [12]: 53%
